# Screens as filed in PubChem.
# RGS4 act – RGS4 potentiation or activation; AID 463111; HEK293 M3R/inducible RGS4, carbachol calcium flux Fluo4; hits give low values; 310,000 compounds, 0.92% hits; B-score at 10 µM;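 active = B-score of the integrated calcium signal more than 4 SD below the library mean, with starting fluorescence not abnormally high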;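 also: negative B-score means reduced calcium response which marks RGS4 activation or potentiation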
#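 Assay system: Inducible-RGS4 HEK293 cells carrying M3 receptor | Schedule: Compound preincubation 20 min at room temperature before agonist | Signal: Kinetic calcium fluorescence imaging with Fluo4-AM dye, 2 µM | Read-out basis: B score from integrated fluorescence ratio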
# RGS4 inh – inhibitors of human RGS4; P49798; HEK293 M3R/RGS4 inducible, Fluo-4 calcium flux; hits give high values; triggered by carbachol at its EC20; B-score at 10 µM; 310,000 compounds, 0.45% hits; AID 463165;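 active = B-score, a plate-corrected calcium signal, over three deviations above library mean, with baseline fluorescence within five deviations of library mean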;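 also: RGS4 expression induced by doxycycline in cells with stable M3 receptor; B-score is computed from the integrated fluorescence ratio over baseline after carbachol; higher B-score means a larger calcium signal and so more RGS4 inhibition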
# Target sequence (P49798 whole entry, looked up): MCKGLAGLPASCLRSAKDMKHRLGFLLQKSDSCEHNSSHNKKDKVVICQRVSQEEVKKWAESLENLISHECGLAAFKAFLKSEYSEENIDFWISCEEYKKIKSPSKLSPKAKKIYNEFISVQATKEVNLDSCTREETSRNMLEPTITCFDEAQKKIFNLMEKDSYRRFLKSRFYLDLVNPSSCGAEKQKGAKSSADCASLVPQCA
# MrgX1 antag – human MrgX1 receptor antagonism, primary screen; Q96LB2; MRGX1-HEK293 calcium flux, Fluo-4, BAM8-22 antagonism; hits give low values; B-score at 10 µM; 310,000 compounds, 1.3% hits; AID 588676;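 active = calcium-response B-score plate-corrected more than 3 library SD below zero, starting fluorescence within 5 deviations, no agonist response on first addition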;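 also: peak minus trough fluorescence over baseline after final BAM8-22 challenge near maximal dose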
# Target sequence (Q96LB2 whole entry, looked up): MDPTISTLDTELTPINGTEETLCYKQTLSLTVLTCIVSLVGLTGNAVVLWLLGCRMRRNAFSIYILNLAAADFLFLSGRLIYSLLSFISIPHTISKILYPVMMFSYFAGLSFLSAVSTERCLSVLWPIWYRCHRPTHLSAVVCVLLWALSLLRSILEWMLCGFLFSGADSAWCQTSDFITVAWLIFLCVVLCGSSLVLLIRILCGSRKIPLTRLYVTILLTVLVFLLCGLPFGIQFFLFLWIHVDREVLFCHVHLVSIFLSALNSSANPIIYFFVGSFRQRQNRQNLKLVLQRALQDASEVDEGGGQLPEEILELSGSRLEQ
# MrgX1 allo act – allosterically activates human MrgX1 receptor signaling | MrgX1-HEK293, Fluo-4 calcium flux, FDSS; hits give high values | 310,000 compounds, 0.63% hits | Q96LB2 | B-score at 10 µM;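 active = plate-corrected calcium response at least 3 library SD above typical, normal starting fluorescence, not activating the receptor alone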;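 also: compound read alongside a low EC10 to EC30 dose of BAM8-22 agonist; peak minus trough fluorescence over baseline measured at the second addition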
# MrgX1 ag – agonists of human MrgX1 receptor; Q96LB2; MrgX1-HEK293 cells, Fluo-4 calcium fluorescence, agonist mode; hits give high values; B-score at 10 µM; 310,000 compounds, 0.44% hits; AID 588627;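 active = calcium response B-score plate-corrected fluorescence ratio at least 3 library SD, with starting fluorescence B-score inside 5 SD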
#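 System – MrgX1-expressing HEK293 cells · Incubation – cells plated overnight, dye loaded 0.5 h 37 °C, 0.5 h room temperature · Technique – kinetic Fluo-4 NW fluorescence of intracellular calcium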
# Numbers without * were called inactive; i = inactive; . = no result given. Compounds with a hit are over-represented: about 3.5% of the library has one in this group of screens.
SMILES,RGS4 act,RGS4 inh,MrgX1 antag,MrgX1 allo act,MrgX1 ag
CC(C)c1ccccc1NC(=O)COC(=O)c1c2c(nc3ccccc13)CCN(Cc1ccccc1)C2,-8.1*,i,i,i,i
Cc1cc(C)nc(SCc2ccc(C(=O)NNC(=O)Nc3cccc(Cl)c3)cc2)n1,i,i,i,i,i
CCOc1cc(CNCCO)cc(Br)c1OCc1ccc(Cl)cc1Cl,-7.7*,i,i,i,i
O=C(NC(Cc1ccccc1)C(=O)Oc1ccc2c(C(F)(F)F)cc(=O)oc2c1)OCc1ccccc1 (stereo not given),i,i,i,8.4*,i
Cn1c(=O)c2[nH]c(N3CCCCC3)nc2n(C)c1=O,i,i,i,i,i
Nc1c(C(=O)O)ccc2c1C(=O)c1ccccc1C2=O,i,i,i,i,i
COc1ccc(CCn2nc(C)c([N+](=O)[O-])c2C)cc1,i,i,-6.5*,i,i
Cc1ccc(C(C)C)c(OCc2nn(CC(=O)c3ccc(OC(F)F)cc3)c3[n+]2CCCCC3)c1,i,i,-5.5*,i,i
CCOc1cccc2c1OC(c1cc(OC)c(OC)c(OC)c1)N1N=C(c3ccc(C)o3)CC21 (stereo not given),i,i,-5.8*,i,i
COc1cccc(-c2c(C(=O)N/N=C(\C)c3ccco3)nnn2-c2nonc2N)c1,i,i,i,i,i
O=C(COc1ccc(C(=O)c2ccccc2)cc1)NCC(=O)Nc1ccccc1Br,i,i,i,i,i
Cn1c(=O)c(C(=O)NNC(=O)c2ccccc2Cl)c(O)c2ccccc21,i,i,i,i,29*
COc1ccc(OCC(=O)NNC(=S)NC(=O)C2CCCCC2)cc1,i,i,i,i,50*
C=CCN(C)CC/C=C1\c2ccccc2CSc2ccccc21,-11*,i,i,i,i
C/C(=N\NC(=O)COc1ccc(C)cc1[N+](=O)[O-])c1cccs1,i,i,-6.5*,i,i
O=C1/C(=C/c2ccc(O)cc2)COc2ccccc21,i,i,i,i,i
COc1ccc(C(=O)/C=C/c2ccc(OCc3ccccc3)cc2)cc1CSCC(=O)O,i,i,i,i,i
Cc1cccc(SCC(=O)Nc2ccc3c(c2)OCCO3)c1,i,i,i,i,i
CCN(CC(=O)NCc1cccs1)C(=O)C1CC(=O)N(c2ccc(OC)cc2OC)C1 (stereo not given),i,i,-4.8*,i,i
Cc1cc(NC(=O)NC(C(F)(F)F)C(F)(F)F)no1,i,i,i,i,i
COc1ccc(-c2nc(CSCC(=O)NCc3ccco3)c(C)o2)cc1,i,i,-5.4*,i,i
COc1cc(CNn2cn[nH]c2=S)cc(Cl)c1OCc1ccccc1,i,i,i,i,i
O=C(Cc1c(F)c(F)c(F)c(F)c1F)Nc1nc(-c2ccccc2)cs1,-7.1*,i,i,i,i
CCN(CC)c1ccc(/C=C2\C(=O)N(c3nnc(C)c(=O)[nH]3)N=C2C)cc1,i,i,i,i,42*
CCOC(=O)c1ccc(N2Cc3ccccc3C2=N)cc1,-7.3*,i,i,i,i
SMILES,RGS4 act,RGS4 inh,MrgX1 antag,MrgX1 allo act,MrgX1 ag
COC(=O)C(C)(C)ONC(=O)Nc1ccc(Br)cc1,i,i,i,i,i
Cc1ccc(NC(=O)/C=C/C(=O)O)c([N+](=O)[O-])c1,i,i,i,i,i
CCN=C1S/C(=C\c2ccc(OCC)c(OC)c2)C(=O)N1CC,i,i,-5.1*,i,i
N#CCN1CCN(CC(=O)Nc2cccc3ccccc23)CC1,i,i,i,i,i
O=C(/C=C/Sc1ccc(C(F)(F)F)cn1)c1ccccc1,i,i,i,i,i
CSc1nc(NCC(C)C)c2c3c(sc2n1)CN(C)CC3,-7.4*,i,i,i,i
O=C1c2cccc3cc([N+](=O)[O-])cc(c23)C(=O)N1CCN1CCCC1,i,i,.,.,.
Cc1ccc(/C=C/C(=O)NCCc2c[nH]c3ccccc23)o1,i,i,i,i,i
COc1cccc(C2C3=C(N=c4s/c(=C\c5ccc(OCC(=O)O)cc5)c(=O)n42)c2ccccc2CC3)c1 (stereo not given),-8.4*,i,-7.5*,i,i
Cc1cccc(OCc2nc(-c3cccnc3)no2)c1,i,i,i,i,i
Cc1c(Br)c([N+](=O)[O-])nn1CC(=O)NCc1cccs1,i,i,-4.8*,i,i
O=C(c1ccccc1Cl)N(Cc1ccc(Br)cc1)N1C(=O)CCCC1=O,i,i,i,i,i
C=CCN1C(c2cccc(C(F)(F)F)c2)=CS/C1=C(/C#N)c1nnc(N2CCOCC2)n1-c1ccccc1,i,i,i,i,45*
CCOC(=O)Cc1csc(NC(=O)c2ccc(Br)s2)n1,i,i,i,i,31*
Cc1c2ccccc2nc2ccccc12,i,i,i,i,i
CS(=O)(=O)c1[nH]nc(-c2cccc(Cl)c2)c1C#N,i,i,i,i,i
CCOC(=O)N1CCC(NC(=O)CC2C(=O)NCCN2Cc2ccccc2)CC1 (stereo not given),i,i,i,i,i
CCN1/C(=C/C=C/C=C/C=C/c2sc3ccccc3[n+]2CC)Sc2ccccc21,i,i,-5.1*,i,i
COc1ccc(OC)c(CNC(=O)CCS(=O)(=O)c2ccc3c(c2)oc(=O)n3C)c1,i,i,i,i,i
Cc1ccccc1N=C1SC(CC(=O)Nc2ccc3ccccc3c2)C(=O)N1Cc1ccccn1 (stereo not given),i,i,-9.7*,i,i
O=C(CNC(=O)c1cccc(Cl)c1)N/N=C/C=C/c1ccccc1,i,i,i,i,i
Cc1c2ccccc2nc2c(F)c(NC(C)C)c(F)c(F)c12,i,i,i,i,i
COc1ccc(CCNc2ccc([N+](=O)[O-])cn2)cc1,i,i,i,i,i
CCC(=O)Nc1cccc(C(=O)/C=C/c2ccccc2)c1,i,i,i,i,35*
Cc1c(-c2ccc(F)cc2)nc(N)c(C#N)c1-c1ccco1,i,i,i,i,i
CN1CCN(C2=Cc3ccccc3Sc3cc(F)c(Cl)cc32)CC1,-10*,i,i,i,i
